Sampled rows, rich in hits. Any-hit rate of the full collection: about 1.3%.
Lipid droplet – modulators of hepatic lipid droplet formation. 240,000 tested, 0.4% active. AML12 mouse hepatocytes, oleate lipid droplets, BODIPY imaging. AID 1656. inhibition, % at 6.5 µM;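 active means lipid droplet intensity inhibited by at least 50%, with more than 500 cells counted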
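Technique: fluorescence imaging, 20x objective, two fields per well / Assay system: AML12 hepatocytes (mouse) / Measure: % inhibition of lipid droplet signal / Doses: 6.5 µM single-point dosing / Incubation: overnight exposure / Reagent: 100 µM oleic acid challenge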
VLA-4 inh – inhibition in a human VLA-4 binding assay. inhibition, % (about 7 µM as worked out from the volumes in the protocol). VLA-4 expressing cells, ligand binding flow cytometry. 330,000 tested, 0.2% active. P13612. AID 2557; in the data active means inhibition above about 50%
proCasp7 act – counter-screen for procaspase-3 activators: activators of human procaspase-7. AID 463210. recombinant procaspase-7, Ac-DEVD-pNA absorbance 405 nm; D23A/D198A/D206A triple mutant, cannot self-cleave; scale: DMSO 0, 5 µM enzyme 100. 330,000 tested, 0.093% active. activation, % at 8.5 µM. P55210;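 active means percent activation above the screen-wide mean plus 3 SD, cut at about 25% in these data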
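Material: Procaspase-7 triple mutant (PC-7 D3A) | Quantity: 2 µM procaspase-7 mutant as dispensed | Reagent: DEVD-pNA substrate | Times: 1 h preincubation, 2 h reaction | Technique: 405 nm absorbance of p-nitroaniline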
JMJD2C inh – human JMJD2C demethylase inhibition | Q9H3R0 | GST-JMJD2C(1-420) H3K9me3 demethylation, DELFIA europium | inhibition, % at 2.35 µM | 330,000 tested, 0.069% active | AID 2099;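 active means more than half of a compound's replicate wells show inhibition beyond 50%, single wells judged on their own value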;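 further: signal counts dimethyl H3K9 product captured on neutravidin plate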
Target sequence (Q9H3R0 1-420 limits assumed): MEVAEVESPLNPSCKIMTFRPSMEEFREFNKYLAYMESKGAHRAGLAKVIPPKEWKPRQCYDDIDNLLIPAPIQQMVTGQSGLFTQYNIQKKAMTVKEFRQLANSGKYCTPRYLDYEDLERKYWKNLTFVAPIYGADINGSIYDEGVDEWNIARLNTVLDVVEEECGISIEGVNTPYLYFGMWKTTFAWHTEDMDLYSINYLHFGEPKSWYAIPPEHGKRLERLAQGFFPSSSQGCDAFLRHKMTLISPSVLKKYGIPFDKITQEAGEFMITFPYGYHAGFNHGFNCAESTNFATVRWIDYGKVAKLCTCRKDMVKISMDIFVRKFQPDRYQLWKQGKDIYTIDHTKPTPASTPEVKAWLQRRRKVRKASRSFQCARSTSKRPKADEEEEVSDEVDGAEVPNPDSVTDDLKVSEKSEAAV
procasp3 activ – activators of human procaspase-3. activation, % at 8.5 µM. recombinant procaspase-3 D3A, Ac-DEVD-pNA absorbance 405 nm. AID 463141. P42574. 330,000 tested, 0.11% active;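 active means activation above the mean of all tested compounds plus 3 SD, cut at about 21% in these data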
Target sequence (P42574 whole entry D9A/D28A/D175A): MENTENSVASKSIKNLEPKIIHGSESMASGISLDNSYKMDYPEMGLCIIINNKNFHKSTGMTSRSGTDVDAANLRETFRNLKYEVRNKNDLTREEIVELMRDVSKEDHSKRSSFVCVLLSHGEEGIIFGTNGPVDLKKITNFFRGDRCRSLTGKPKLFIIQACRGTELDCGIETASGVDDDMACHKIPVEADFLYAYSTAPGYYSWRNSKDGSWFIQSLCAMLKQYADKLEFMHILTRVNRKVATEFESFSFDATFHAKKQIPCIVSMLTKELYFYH
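Assay system – Procaspase-3 D3A mutant · Benchmarks – DMSO low control, extra-enzyme high control · Technique – 405 nm absorbance of p-nitroaniline, reads at 0 and 120 min · Doses – 8.5 µM nominal · Measure – % activation between DMSO and enzyme-spiked controls · Also added – Ac-DEVD-pNA chromogenic peptide substrate · Schedule – 1 h compound preincubation, 2 h substrate hydrolysis at 25 °C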
GRK2 aptamer HTS – human GRK2 inhibition via aptamer displacement; 330,000 tested, 0.59% active; bead flow cytometry, FAM-aptamer displacement from GRK2; inhibition of aptamer binding, % at 10 µM;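 active means inhibition of aptamer binding above 40%, roughly 3 SD of noise, on plates passing a quality check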;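 further: median bead fluorescence of bound FAM aptamer so fluorescent compounds give negative values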
PC3 dual counter – counter-screen: procaspase-3 (human) activation; shares compounds with proCasp7 act; recombinant PC-3 D3A, Ac-DEVD-pNA absorbance 405 nm; aspartates 9, 28, 175 changed to alanine; 100% = enzyme control; activation, % at 8.5 µM; 290 tested, under 10 active; AID 493114;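 active means mean percent activation across triplicates above a set limit taken from the earlier primary procaspase-3 screen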
PC7 dual conf – procaspase-7 (human) activation, dual activator confirmation; shares compounds with proCasp7 act; recombinant procaspase-7, Ac-DEVD-pNA absorbance 405 nm; D23A/D198A/D206A mutant that cannot self-cleave; activation, % at 8.5 µM; 290 tested, under 10 active;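 active means mean activation above a set limit carried over from the earlier primary screen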
A number is an active result; i = inactive; nt = not tested or not shown.

SMILES	Lipid droplet	VLA-4 inh	proCasp7 act	JMJD2C inh	procasp3 activ	GRK2 aptamer HTS	PC3 dual counter	PC7 dual conf
COc1cccc(NC(=O)CN2C(=O)COc3ccc(S(=O)(=O)N4CCOCC4)cc32)c1	i	i	i	i	i	i	nt	nt
O=C(CSCc1ccc(Cl)cc1)N/N=C/c1ccc(OCC(=O)Nc2ccccc2)cc1	nt	i	28.5	i	i	i	i	i
C=CCNCc1cc(=O)n2c(-c3ccccc3)csc2n1	i	i	i	i	i	i	nt	nt
CC(C)(C)NC(=O)/C(=C\c1ccco1)NC(=O)c1ccco1	i	i	nt	i	nt	i	nt	nt
Cc1ccc(CNC(=O)C2CCC(=O)N(CC3CCCCC3)C2)o1 (stereo unspecified)	i	i	i	i	i	i	nt	nt
COc1ccc(N2CCN(CNC(=O)c3ccccc3)CC2)cc1	i	i	nt	i	nt	i	nt	nt
O=C(COC(=O)c1ccc2c(c1)OCO2)Nc1ccccc1Cl	nt	i	i	nt	i	i	nt	nt
CCOc1cccc(OCCOc2ccc(C(=O)c3ccccc3)cc2)c1	i	i	25.9	i	i	i	i	i
O=C(NCC(=O)N(c1cccnc1)C(C(=O)NC1CCCCC1)c1ccccc1F)c1ccco1 (stereo unspecified)	i	i	i	i	i	i	nt	nt
O=C(Nc1cccc(O)c1)c1cccc(S(=O)(=O)N2CCCC2)c1	i	i	25.7	i	i	i	i	i
CCOC(=O)Cc1nc2ccccc2[nH]1	i	i	78.5	i	i	i	i	i
Cn1c(CC(=O)Nc2ccc(F)cc2)c(Sc2ccccc2)c2ccccc21	i	i	i	i	i	i	nt	nt
Cn1c2ccccc2c(=O)c2cc(C#Cc3ccsc3)ccc21	nt	i	39.7	i	38.5	i	i	i
Cc1ccccc1Cn1ccc(NC(=O)c2cc3nc(-c4ccco4)cc(C(F)(F)F)n3n2)n1	nt	i	48.0	i	i	i	i	i
CS(=O)(=O)N1N=C(c2ccco2)CC1c1ccco1 (stereo unspecified)	i	i	35.8	i	i	i	i	i
Cc1ccc(CCN2CC(C(=O)NCCCN3CCC(C)CC3)CC2=O)cc1 (stereo unspecified)	i	i	i	i	i	i	nt	nt
CC(OC(=O)CC1CCCCC1)C(=O)Nc1ccc(S(N)(=O)=O)cc1 (stereo unspecified)	nt	i	i	i	i	i	nt	nt
Cn1nc(C(=O)NNC(=O)c2cccc(Cl)c2)c2ccccc2c1=O	nt	i	25.9	i	i	i	i	i
COc1cc(-n2c(=O)c3ccccc3n(Cc3cccnc3)c2=O)cc(OC)c1OC	nt	i	26.8	i	i	i	i	i
Cc1cccc2cc3c(NC(=O)C(C)(C)C)nn(CC(C)C)c3nc12	i	i	35.3	i	36.3	i	i	i
O=C(NCC(=O)N1CCN(c2ccccn2)CC1)c1ccc(Br)o1	i	i	i	i	i	i	nt	nt
CC(C)C[C@H]1COCCS(=O)(=O)N1Cc1cccc(F)c1	nt	i	i	i	i	i	nt	nt
O=C(NC(NC1CCS(=O)(=O)C1)C(=O)c1ccccc1)c1ccc(Cl)cc1 (stereo unspecified)	nt	i	47.0	i	i	i	i	i
CCOc1ccc(N2C(=O)CC(Cc3ccc(Br)cc3)C2=O)cc1 (stereo unspecified)	i	i	80.9	i	i	i	i	i
COc1cc(C(=O)N(C)CC2CCN(CCc3cccc(C(F)(F)F)c3)CC2)ccc1C	i	i	i	i	i	i	nt	nt
SMILES	Lipid droplet	VLA-4 inh	proCasp7 act	JMJD2C inh	procasp3 activ	GRK2 aptamer HTS	PC3 dual counter	PC7 dual conf
O=C(/C=C/NCc1cccnc1)c1ccc(Br)cc1	nt	i	i	i	i	i	nt	nt
CCn1nc(NC(=O)c2ccccc2)c2cc3cccc(C)c3nc21	i	i	49.8	i	53.4	i	i	i
Nc1c(S(=O)(=O)c2cccs2)c2nc3ccccc3nc2n1Cc1cccs1	nt	i	77.7	i	81.6	i	i	i
Cc1cc(C)c2c(N)c(C(=O)N/N=C/c3ccccc3)sc2n1	i	i	32.1	i	35.2	i	i	i
ClCc1nc2ccccc2n1Cc1ccccc1	i	i	i	i	i	i	nt	nt
Cn1c2ccccc2c(=O)c2ccc(C#Cc3ccccn3)cc21	nt	i	26.9	i	i	i	i	i
CCOC(=O)C1=c2/c(=C/c3ccncc3)c(N)c(C(=O)OC)n2C(=O)C(c2ccncc2)S1 (stereo unspecified)	i	i	i	i	i	i	nt	nt
COc1ccc(OC)c(/C=C/C(=O)Nc2cccc(S(=O)(=O)NC3=NCCCCC3)c2)c1	nt	i	84.5	i	26.4	i	i	i
C=CCSc1nnc(-c2cc3c(s2)-c2ccccc2CC3)o1	i	i	27.7	i	i	i	i	i
CCc1cc2c3c(c(=O)oc2cc1O)CCCC3	i	i	26.0	i	27.9	i	i	i
C=CCC1CCCC(=O)N2CC[C@H](O)C12 (stereo partly specified)	i	i	i	i	i	i	nt	nt
O=C(NCCN1CCOCC1)C(=O)c1c[nH]c2ccccc12	i	i	30.4	i	i	i	i	i
O=C(N/N=C/c1c[nH]c2ccccc12)c1cc(-c2ccc3ccccc3c2)n[nH]1	i	i	30.6	i	i	i	i	i
CC(=Nc1ccccc1)C1=C(O)CC(C)(C)CC1=O	i	i	i	i	i	i	nt	nt
Fc1ccc(C2CC(c3ccco3)=NN2c2ccccc2)cc1 (stereo unspecified)	nt	i	36.0	i	32.5	i	i	i
CC1CCN(C(=O)CSCC(=O)Nc2nc(-c3cccs3)cs2)CC1	i	i	i	i	i	i	nt	nt
CCOC(=O)C(=Cc1ccc(Br)cc1)C(=O)OCC	i	i	nt	i	nt	i	nt	nt
Cc1cccc(S(=O)(=O)Nc2ccc(-c3nc4ccc(C)cc4s3)cc2)c1	i	i	43.4	i	23.4	i	i	i
COC(=O)c1cccc(N(CC(=O)NC2CCCC2)C(=O)CCC(=O)Nc2cc(C)on2)c1	i	i	57.2	i	i	i	i	i
c1ccc2c(-c3c[nH]c4ccccc34)c3ccccc3nc2c1	nt	i	33.5	i	i	i	i	i
COc1ccc(-c2cc(C(F)F)n3ncc(C(=O)N4CCc5ccccc5C4)c3n2)cc1	i	i	26.3	i	i	i	i	i
CCc1ccc(-n2nc3cc(C)c(N)cc3n2)cc1	i	i	27.9	i	34.8	i	i	i

High-throughput results (PubChem BioAssay)
